# L929 necroptosis: inhibitors of zVAD-triggered necroptosis, primary screen, L929 cells | L929 zVAD necroptosis rescue, ATP luminescence, 24 h; with zVAD 60 µM | viability rescue, % at 10 µM | 220,000 tested, 0.38% active;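 active = activation, scaled between plate controls, above about 75%, limit read from the data; inactive = activation under that limit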
# TNF necrop inh: inhibitors of TNF-alpha triggered necroptosis, primary screen, cell-based, Jurkat FADD-/-, single concentration | Jurkat FADD-/- TNF necroptosis rescue, ATP luminescence, 24 h; 0 = TNF only, 100 = no-TNF cells | 220,000 tested, 0.068% active | activation (protection from cell death), % at 10 µM;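 active = activation, meaning protection from cell death, of at least 50% relative to plate controls; inactive = activation below 50%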;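 note: necroptosis triggered by 40 ng/mL TNF-alpha added together with compound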
# STAT3 inh-1: IL-6 driven STAT3 reporter inhibitors, primary screen, U3A cells, luciferase, luminescence, MLSCN library. IL-6 STAT3-luciferase reporter; host cell line lacks STAT1. inhibition, % at 5.5 µM. 190,000 tested, 0.89% active. AID 862, 2007;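 active = inhibition above the mean inhibition across all screened compounds plus 3 SD, cut at about 44% in these data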
# STAT3 activator: IL-6 driven STAT3 reporter potentiators, primary screen, U3A cells, luciferase, luminescence, MLSCN library | activation (% of control), % at 5.6 µM | 190,000 tested, 0.91% active | IL-6 STAT3-luciferase reporter; 100% = signal with IL-6 EC80 alone;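 active = activation above the screen-wide mean of compound activation plus 3 SD, cut at about 130% in these data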
#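 Material: human STAT1-deficient U3A cells with stable STAT3-luciferase reporter / Probe or stimulus: IL-6 stimulus at 33 ng/mL final / Schedule: 1 h compound pre-exposure, 6 h IL-6 stimulation, 37 °C / Technique: luminescence / Read-out basis: percent of IL-6-only median luminescence / Control set: IL-6-only high control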
# STAT1 blocker: STAT1 signaling inhibitors, primary screen, cell-based, HTS, luciferase reporter | NIH 3T3 STAT1-luciferase reporter, IFN-gamma, luminescence | inhibition, % at 5.5 µM | 200,000 tested, 0.35% active | AID 920, 2007;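 active = inhibition above a set limit, the mean inhibition across all tested compounds plus 3 SD, cut at about 34% in these data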
# STAT3 inh-2: STAT3 reporter inhibitors, retest of hits, confirmation, U3A cells, luciferase, luminescence; shares compounds with STAT3 inh-1; AID 1265, 2008; inhibition, % at 5.7 µM; 1,200 tested, 45% active; IL-6 STAT3 luciferase reporter; cell line lacks STAT1;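 active = inhibition above the hit cutoff computed for the primary STAT3 screen, cut at about 44% in these data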
# NFkB inh 2: NF-kB reporter inhibitors in human cells, confirmation, counter-screen for STAT3 inhibitor project, cell-based, HEK293T, luciferase, TNF-alpha stimulus | shares compounds with STAT3 inh-1 | TNF-alpha induced | inhibition, % at 5.7 µM | 1,200 tested, 36% active | AID 1308, 2008;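 active = inhibition above the mean of solvent-only control wells plus 3 SD, cutoff set per campaign, cut at about 13% in these data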
# STAT1 inh STAT3c: STAT1 reporter inhibitors, IFN-gamma induced, confirmation, counter-screen for STAT3 inhibitor project, cell-based, NIH 3T3, luciferase luminescence; 1,200 tested, 27% active; shares compounds with STAT3 inh-1; inhibition, % at 5.7 µM; NIH 3T3 STAT1-luciferase reporter;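 active = inhibition above the mean plus 3 SD of solvent-only control wells, limit set per screening run, cut at about 16% in these data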
# Hits are given with their value; 0 = inactive; - = not tested or not shown. The list is not random: actives were taken first. Their share in the collection is about 2.1%.
SMILES,L929 necroptosis,TNF necrop inh,STAT3 inh-1,STAT3 activator,STAT1 blocker,STAT3 inh-2,NFkB inh 2,STAT1 inh STAT3c
O=C1N/C(=N\N=C\c2ccc3ncccc3c2)SC1Cc1ccc(SC(F)F)cc1 (centres undefined),0,0,0,0,0,-,-,-
CCOC(=O)C1CCN(Cc2ccc(OC)cc2OC)CC1,0,0,0,0,0,-,-,-
CCN(CC)S(=O)(=O)c1cc(C(=O)OCC(=O)Nc2ccc(-c3nc4ccc(C)cc4s3)cc2)ccc1F,-,0,0,0,0,-,-,-
Cc1ccc2cc(C#N)c(N3CCCN(S(=O)(=O)c4ccccc4)CC3)nc2c1,0,0,0,0,0,-,-,-
CCCCC(=O)Nc1cccc(NC(=O)c2ccc(Br)cc2)c1,0,0,0,0,0,-,-,-
O=C(NC(NNc1ccc([N+](=O)[O-])cc1)(C(F)(F)F)C(F)(F)F)c1ccccc1Cl,0,0,0,0,0,-,-,-
Cn1c(=O)n(C)c2cc(NS(=O)(=O)c3ccc4c(c3)CCCC4)ccc21,0,0,53,0,0,0,0,20
Cn1c(=O)oc2cc(S(=O)(=O)N3CCCC(C(=O)N4CC=C(c5ccccc5)CC4)C3)ccc21 (centres undefined),0,0,56,0,0,44,0,0
Cc1nn(Cc2c(F)c(F)c(F)c(F)c2F)c(C)c1NC(=O)c1cccc(COc2ccc(Cl)cc2)c1,0,0,0,0,0,-,-,-
Cc1nc(C)c(C(=O)Nc2ccc(Oc3ccccc3)cc2)o1,0,0,55,0,0,0,0,0
CCOc1ccc(-c2noc(CCC(=O)O)n2)cc1,0,0,59,0,0,0,24,0
Cc1ccc2c(c1)[nH]c1c(N3CCN(Cc4ccccc4)CC3)ncnc12,0,0,0,0,0,-,-,-
Cc1ccc(N=c2c([N+](=O)[O-])nn(-c3ccc4c(c3)OCCO4)n2O)c(Cl)c1,0,0,49,0,0,0,0,0
Cc1cc(C(=O)OCC(=O)c2ccc(Cl)c([N+](=O)[O-])c2)c2cccc(C)c2n1,0,0,0,0,0,-,-,-
CCCCC[n+]1cccc2c3ccccc3ccc21,0,0,73,0,0,66,21,24
Cn1c(-c2ccccc2)cnc1SCC(=O)N1CCCCC1,0,0,66,0,0,0,0,0
Cn1ncc(C(=O)Nc2ccc(OC(F)(F)F)cc2)c1-n1cccc1,0,0,-,-,-,-,-,-
O=[N+]([O-])c1ccc(N/N=C/c2sc(N3CCOCC3)nc2-c2ccccc2)c(S(=O)(=O)Nc2ccc(Cl)cc2)c1,0,0,81,0,0,71,48,54
CC1CN(C(=O)c2ccc(COc3ccc4ccccc4c3)o2)CC(C)O1 (centres undefined),0,0,0,0,0,-,-,-
NC(=O)C[n+]1cccc2ccccc21,0,0,0,0,0,-,-,-
CCOC(=O)N1CCN(C(=O)Cn2c(C)cc3ccccc3c2=O)CC1,0,0,0,0,0,-,-,-
CCN(CC)S(=O)(=O)c1ccc(C(=O)OCC(=O)Nc2ccc(-c3nc4ccc(C)cc4s3)cc2)cc1,0,0,47,0,0,0,0,0
CCCOc1ccc(C(=O)Nc2ccc(N(C)C)cc2)cc1,0,0,47,0,0,0,0,0
Cc1cc(C)c2nc(NC(=O)c3ccc(OCC4CCCO4)cc3)sc2c1 (centres undefined),0,0,47,0,0,0,0,0
O=C(COc1ccc(Cl)cc1)Nc1ncc([N+](=O)[O-])s1,0,0,48,0,0,0,0,0
SMILES,L929 necroptosis,TNF necrop inh,STAT3 inh-1,STAT3 activator,STAT1 blocker,STAT3 inh-2,NFkB inh 2,STAT1 inh STAT3c
NNC(=O)c1cccc(COc2ccccc2Br)c1,0,0,71,0,0,61,0,0
Cc1ccc(-c2nn(-c3ccccc3)cc2/C=N/NC(=O)c2ccc(Br)o2)cc1,0,0,46,0,0,0,0,0
Cc1ccc(C(=O)C[n+]2cc(-c3ccc(C)cc3)n3c2CCCCC3)cc1,0,0,71,0,0,60,0,27
COc1ccc(CNC(=O)Cc2nn(C)c(=O)c3ccccc23)cc1,0,0,51,0,0,48,13,25
CCCOc1ccc(-c2nnc(-c3cccs3)o2)cc1,0,0,66,0,0,0,0,0
COC(C(=O)Nc1c(F)cccc1F)c1ccccc1 (centres undefined),0,0,0,0,0,-,-,-
COCCCNC(=O)c1ccc2c(=O)n(Cc3ccc(OC)cc3)c(=O)[nH]c2c1,0,0,0,0,0,-,-,-
S=c1[nH]nc(-c2ccccc2)n1CC1CCCO1 (centres undefined),0,0,0,0,0,-,-,-
Cn1nc(CC(=O)Nc2cccc3ncccc23)c2ccccc2c1=O,0,0,46,0,0,0,0,17
CCCCCn1c(=O)[nH]c2cc(C(=O)N3CCN(Cc4ccc5c(c4)OCO5)CC3)ccc2c1=O,0,0,87,0,0,88,42,23
Cc1cc(C)cc(N=c2c([N+](=O)[O-])nn(-c3ccc4c(c3)OCCO4)n2O)c1,0,0,0,0,0,-,-,-
CC(C)c1cc(C(N)=O)c(NC(=O)c2cccc(COc3ccc(Cl)cc3)c2)s1,0,0,63,0,34,0,0,0
C=CCc1cc(OC)ccc1OCCN(C)Cc1ccccc1,0,0,0,0,0,-,-,-
O=C(CSc1ccsc1[N+](=O)[O-])NCCc1ccc(Cl)cc1,0,0,0,0,0,-,-,-
COc1cc(CNC(=O)C2CCCN2S(=O)(=O)c2ccccc2)cc(OC)c1OC (centres undefined),0,0,0,0,0,-,-,-
Cc1sc2ncnc(SCC(=O)N3c4ccccc4Sc4ccc(Cl)cc43)c2c1C,0,0,0,0,0,-,-,-
Cc1nc(Nc2nc3ccccc3o2)nc2c1CCC2,0,0,70,0,0,0,0,0
Cc1ccc(-c2cc(-c3ccccc3)no2)c(O)c1,0,0,49,0,0,0,18,0
CC(=O)Nc1cccc(-c2nc3ccccc3[nH]2)c1,0,0,0,0,0,-,-,-
COc1ccc(C(=O)Nc2nnc(-c3ccco3)s2)cc1,0,0,82,0,35,55,19,0
Cc1cc(N2CCCCC2)nc(NCc2ccccc2)n1,0,0,46,0,0,0,0,21
Cc1ccsc1/C=C1\CCc2ccccc2C1=O,0,0,78,0,0,48,0,0

# Source: PubChem BioAssay (several laboratories)
